Most compounds without a hit are left out; they make up all but 5.4% or so of the library.
T cruzi inh: blocks replication of Trypanosoma cruzi; inhibition, % (test concentration not listed); 1.4% of 300,000 active; T. cruzi beta-gal in NIH3T3, luminescence, 90 h;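 active means mean inhibition across valid replicates above about 55%, limit read from the data; inconclusive means mean below that limit but half or more replicates reach it; inactive means mean below it, under half of replicates reach it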;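 further: signal also drops with host cell toxicity which is not excluded here; higher percent means less beta-gal luminescence so fewer parasites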
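System: NIH/3T3 fibroblasts plus reporter T. cruzi. Medium: DMEM plus 2% FBS. Probe or stimulus: 5000 reporter trypomastigotes per well. Compound: single 50 nL compound addition per well in DMSO. Incubation: co-culture of at least 90 h after 3 h attachment. Detection: GalScreen β-gal luminescence, detergent lysis, 60 min. Evaluation: parasite load inhibition, %.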
aSyn UTR inh: MLPCN primary screen, SNCA 5' untranslated region | alpha-synuclein 5'UTR reporter, inhibitor activity | inhibition, % (tested at 7.5 µM) | 0.82% of 300,000 active; in the data active means inhibition above about 60%; inconclusive means no clear call, values can overlap the other calls;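 further: H4 neuroglioblastoma cells stably carrying SNCA 5'UTR luciferase fusion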
CSC inhib: cancer stem cell inhibition; cancer stem cell-like cells viability, luminescence; inhibition, % at 7.5 µM; 1.1% of 300,000 active; AID 2717; in the data active means inhibition above about 75%; inconclusive means no clear call, values can overlap the other calls; tested in HMLE shEcad cells
Mdm2-MdmX inh: disrupts the human Mdm2-MdmX interaction; 3% of 330,000 active; SaOS-2 split-luciferase Mdm2/MdmX complementation, luminescence; inhibition, % at 8 µM; AID 485346;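 active means inhibition of at least 50% at 8 µM in the primary screen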
SKKanGAS inh: inhibitors of SKKanGAS S. pyogenes growth in kanamycin (SK-promoter or general growth effect) | AID 1662 | 1.3% of 300,000 active | inhibition, % at 7.5 µM | BacTiter-Glo, 6 h;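 active means mean replicate score, as percent of positive control median, at least 50; inconclusive means mean below 50 but one replicate at or above 50; inactive means mean and every replicate below 50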;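 further: strain carries kanamycin resistance gene driven by streptokinase promoter and grows in 40 µg/ml kanamycin; loss of luminescence reflects streptokinase promoter inhibition or plain growth inhibition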
Mdm2-MdmX conf: confirmation of human Mdm2/MdmX interaction inhibitors; shares compounds with Mdm2-MdmX inh; AID 489028; 55% of 10,000 active; inhibition, % at 8 µM; Mdm2-MdmX binding, luminescent assay; in the data active means inhibition above about 40%
FLuc counter: counter-screen for Mdm2/MdmX inhibitors: full-length luciferase; shares compounds with Mdm2-MdmX inh; SaOS-2 full-length luciferase counterscreen, luminescence; inhibition, % at 8 µM; 77% of 6,200 active; AID 504607;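 active means mean inhibition at 8 µM reaching about 37%, which flags the compound as non-specific, limit read from the data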;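 further: p53-null SaOS-2 cells with luciferase driven by a doxycycline-inducible promoter; compound on cells about two nights before reading with doxycycline added after day one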
Each line names hits and unclear results; the compound was inactive in the other large screens (follow-up assays come after a bar, where shown).

Brc1ccc(/C=N/Nc2ncnc3c2cnn3Cc2ccccc2)cc1	Mdm2-MdmX inh 95 (no result: CSC inhib) | Mdm2-MdmX conf 48 | FLuc counter 68
N/C(=N\OC(=O)c1cccc2ccccc12)c1cccc([N+](=O)[O-])c1	Mdm2-MdmX inh 76 | Mdm2-MdmX conf 58 | FLuc counter 128
COc1cccc(-c2nn(C)c3sc(C(=O)NCc4ccc(C)o4)cc23)c1	Mdm2-MdmX inh 70.2 | Mdm2-MdmX conf inactive
O=C(COc1ccc2ccccc2c1Br)Nc1ncn[nH]1	none
O=C(CNc1cccc(S(=O)(=O)N2CCCC2)c1)Nc1cccc(C(F)(F)F)c1	none (no result: T cruzi inh, aSyn UTR inh, SKKanGAS inh)
CC(C)(C)C(=O)/C=c1\[nH]c(=O)/c(=C\c2ccc(F)cc2)s1	none
COc1cccc2sc(Nc3nnc(-c4ccccc4Cl)o3)nc12	aSyn UTR inh 66, Mdm2-MdmX inh 65, SKKanGAS inh 91 | Mdm2-MdmX conf 65 | FLuc counter 54
CCN(CC)CCNc1ncnc2c1[nH]c1ccc(OC)cc12	none
O=C(Nc1ccc(S(=O)(=O)Nc2cnc3ccccc3n2)cc1)c1ccc(Cl)cc1Cl	none
CCC(=O)NC(c1cc(Cl)c2ccccc2c1O)C(C)C (stereo not given)	none (no result: T cruzi inh, aSyn UTR inh, SKKanGAS inh)
CC(C)Oc1ccc(C(CCNCc2ccc(O)cc2)c2ccccc2)cc1 (stereo not given)	Mdm2-MdmX inh 91 | Mdm2-MdmX conf 70 | FLuc counter 58
COc1cc(/C=C(/C#N)c2nc3ccccc3[nH]2)ccc1OCC(=O)Nc1ccccc1C	CSC inhib 83.1, Mdm2-MdmX inh 100.3 (no result: T cruzi inh, aSyn UTR inh, SKKanGAS inh) | Mdm2-MdmX conf inactive
CC(C)CN(C(=O)c1ccc(Br)o1)C1CCS(=O)(=O)C1 (stereo not given)	none
Cc1nn(CC(=O)NCCCN2CCN(Cc3ccccc3)CC2)c(=O)c2cc(-c3ccccc3)nn12	none
CC1(c2ccccc2)NC(=O)N(CC(=O)Nc2ccc(N3CCOCC3)cc2N2CCOCC2)C1=O (stereo not given)	none
Cc1ccc(C(=O)NCc2ccco2)c(C)c1	none
CCC(=O)NC1=C(NC(C)c2ccccc2)C(=O)c2ccccc2C1=O (stereo not given)	none
CCCC(=O)NC(c1ccc2c(c1)OCO2)c1cc(Cl)c2cccnc2c1O (stereo not given)	T cruzi inh 56, aSyn UTR inh 80, CSC inhib 113, Mdm2-MdmX inh 76, SKKanGAS inh 62 | Mdm2-MdmX conf 72 | FLuc counter inactive
CCCCC(=O)Nc1ccc(C(=O)Nc2ccc(S(=O)(=O)Nc3ccc(C)cc3)cc2)cc1	Mdm2-MdmX inh 63 | Mdm2-MdmX conf inactive | FLuc counter 41
O=C(Nc1ccc(C(=O)N2CCOCC2)cc1)c1cc(-c2cccnc2)nc2ccc(Br)cc12	none
O=C(COC(=O)CN1C(=O)c2ccccc2C1=O)NC1CCCC1	none
O=[N+]([O-])c1cccnc1N1CCC(c2cc(-c3ccc(Cl)cc3)n[nH]2)CC1	CSC inhib 101.3, Mdm2-MdmX inh 54.3, SKKanGAS inh 73.2 | Mdm2-MdmX conf inactive
CCOc1ccccc1CNC(=O)C1Cc2cc(S(=O)(=O)N3CCCCC3)ccc2N1C(C)=O (stereo not given)	none
COc1ccc(OC)c(/C=N/NC(=O)c2c(C)nc3ccc(C)cn23)c1	none
COc1ccc(NC(=O)c2cc3c(-c4ccc(OC)c(OC)c4)nn(C)c3s2)cc1OC	Mdm2-MdmX inh 97.2 | Mdm2-MdmX conf 66.7 | FLuc counter 50.2
CCN(Cc1ccncc1)Cc1cn[nH]c1-c1ccc(OC)cc1F	none
CCOc1cc(/C=N\NC(=O)Cc2ccccc2)ccc1OCC(=O)Nc1ccc(C)c(C)c1	Mdm2-MdmX inh 94 (no result: T cruzi inh, aSyn UTR inh, SKKanGAS inh) | Mdm2-MdmX conf 75 | FLuc counter 76
COc1ccc(C(=O)Nc2ccc(-c3nnn(CC(=O)NCc4ccco4)n3)cc2)cc1	Mdm2-MdmX inh 68.4 | Mdm2-MdmX conf inactive
O=C(NC(c1ccccc1)c1cc(Cl)c2cccnc2c1O)c1cccnc1 (stereo not given)	T cruzi inh 58, aSyn UTR inh 100, CSC inhib 102, Mdm2-MdmX inh 83, SKKanGAS inh 94 | Mdm2-MdmX conf 89 | FLuc counter inactive
Cc1ccc(-n2[nH]c(C)c(C=Nc3ccc(Br)cn3)c2=O)cc1	none
O=C(Oc1ccc(F)cc1C(=O)/C=C/c1cccs1)c1cccc([N+](=O)[O-])c1	Mdm2-MdmX inh 55 | Mdm2-MdmX conf 42 | FLuc counter 48
CN(C)c1ccc2nc3ccc(=[N+](C)C)cc-3sc2c1	CSC inhib 96, Mdm2-MdmX inh 53 (no result: SKKanGAS inh) | Mdm2-MdmX conf inactive

Screening data from PubChem BioAssay.
